≈ marks a conversion by molar mass, not a printed value. Blank lines part the entries; values can stand above or below the compound they belong to.
Tests used:
Bacillus subtilis [1] = test: Antibacterial activity against Bacillus subtilis assessed as growth inhibition at 4 mg/disc after 24 hrs by disc diffusion assay; type: functional
Method in brief: (§1)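 Disc diffusion. Suspension at 0.5 McFarland mixed 1/10 into Mueller Hinton agar. 5 mm sterile filter-paper discs, set in stainless steel cylinders, moistened with compound in chloroform at 4 mg/disc. Plates incubated 24 h at 30 °C; inhibition zone diameter (mm, mean) measured.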

Staphylococcus aureus [2] = test: Antibacterial activity against Staphylococcus aureus ATCC 25923 assessed as growth inhibition at 4 mg/disc after 24 hrs by disc diffusion assay; type: functional; method in brief: as §1
Candida albicans = test: Antifungal activity against Candida albicans ATCC 10231 assessed as growth inhibition at 4 mg/disc after 48 hrs by disc diffusion assay; type: functional
Method in brief: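 Candida albicans suspension at 0.5 McFarland mixed 1/10 into Sabouraud agar. 5 mm filter-paper discs in steel cylinders, loaded with compound in chloroform at 4 mg/disc; nystatin control at 100 µg/disc. Incubated 48 h at 28 °C; inhibition zone diameter (mm) measured.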

Escherichia coli [3] = test: Antibacterial activity against Escherichia coli ATCC 25922 assessed as growth inhibition at 4 mg/disc after 24 hrs by disc diffusion assay; type: functional; method in brief: as §1
Pseudomonas aeruginosa [4] = test: Antibacterial activity against Pseudomonas aeruginosa ATCC 27853 assessed as growth inhibition at 4 mg/disc after 24 hrs by disc diffusion assay; type: functional; method in brief: as §1
Kocuria rhizophila [5] = test: Antibacterial activity against Sarcina luteus ATCC 9341 assessed as growth inhibition at 4 mg/disc after 24 hrs by disc diffusion assay; type: functional, DC2201; method in brief: as §1
Staphylococcus aureus [6] = test: Antibacterial activity against Staphylococcus aureus ATCC 25923 assessed as growth inhibition after 24 hrs by broth microdilution assay; type: functional; details: ATCC 25923, 24 h
Method in brief: (§2)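 Broth microdilution in Mueller Hinton broth. Inoculum adjusted to 0.5 McFarland. Compounds dissolved in 50% DMSO at 250 mg/mL (stock), then two-fold serial dilutions over 250 to 0.12 mg/mL. Further broth plus 5 µL inoculum added per well. Incubated 24 h at 37 °C, screened twice per organism. MIC is the lowest concentration with no visible growth; chloramphenicol MIC expressed in µg/mL.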

Bacillus subtilis [7] = test: Antibacterial activity against Bacillus subtilis assessed as growth inhibition after 24 hrs by broth microdilution assay; type: functional; method in brief: as §2
Kocuria rhizophila [8] = test: Antibacterial activity against Sarcina luteus ATCC 9341 assessed as growth inhibition after 24 hrs by broth microdilution assay; type: functional; details: DC2201, 24 h; method in brief: as §2
Escherichia coli [9] = test: Antibacterial activity against Escherichia coli ATCC 25922 assessed as growth inhibition at 30 ug/disc after 24 hrs by disc diffusion assay; type: functional; details: ATCC 25922, 24 h, read-out: DIZ
Method in brief: (§3)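 Chloramphenicol control discs at 30 µg/disc on Mueller Hinton agar seeded 1/10 with 0.5 McFarland suspension. Incubated 24 h at 30 °C; inhibition zone diameter (mm) read.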

Pseudomonas aeruginosa [10] = test: Antibacterial activity against Pseudomonas aeruginosa ATCC 27853 assessed as growth inhibition at 30 ug/disc after 24 hrs by disc diffusion assay; type: functional; details: ATCC 27853, 24 h, read-out: DIZ; method in brief: as §3
Kocuria rhizophila [11] = test: Antibacterial activity against Sarcina luteus ATCC 9341 assessed as growth inhibition at 30 ug/disc after 24 hrs by disc diffusion assay; type: functional; details: DC2201, 24 h, read-out: DIZ; method in brief: as §3
Bacillus subtilis [12] = test: Antibacterial activity against Bacillus subtilis assessed as growth inhibition at 30 ug/disc after 24 hrs by disc diffusion assay; type: functional; details: read-out: DIZ; method in brief: as §3
Staphylococcus aureus [13] = test: Antibacterial activity against Staphylococcus aureus ATCC 25923 assessed as growth inhibition at 30 ug/disc after 24 hrs by disc diffusion assay; type: functional; details: ATCC 25923, 24 h, read-out: DIZ
Method in brief: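 Disc diffusion. A 0.5 McFarland bacterial suspension was mixed 1/10 with Mueller Hinton agar. Sterile 5 mm filter paper discs, set in sterile steel cylinders, were loaded at 30 µg/disc (the reference antibiotic dose; test compounds were 4 mg/disc in chloroform). Plates were incubated 24 h at 30 °C, and the inhibition zone diameter (mm, mean) was measured.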

SMILES: O=C(OCC(F)(F)F)[C@H]1C[C@H](C(=O)c2ccc(Cl)cc2)N2N=CC=C[C@@H]12
- diameter of the inhibition zone (DIZ) (Bacillus subtilis [1]): 33 mm
- diameter of the inhibition zone (DIZ) (Staphylococcus aureus [2]): 30 mm
- diameter of the inhibition zone (DIZ) (Candida albicans): 37 mm
- diameter of the inhibition zone (DIZ) (Escherichia coli [3]): 35 mm
- diameter of the inhibition zone (DIZ) (Pseudomonas aeruginosa [4]): 20 mm
- diameter of the inhibition zone (DIZ) (Kocuria rhizophila [5]): 58 mm

- MIC (Staphylococcus aureus [6]): 3800 µg/mL (≈ 10400 µM)
- MIC (Bacillus subtilis [7]): 180 µg/mL (≈ 491 µM)
- MIC (Kocuria rhizophila [8]): 110 µg/mL (≈ 300 µM)
SMILES: Cc1ccc(C(=O)[C@H]2C[C@H](C(=O)OCC(F)(F)F)[C@@H]3C=CC=NN23)cc1
- diameter of the inhibition zone (DIZ) (Bacillus subtilis [1]): 39 mm
- diameter of the inhibition zone (DIZ) (Staphylococcus aureus [2]): 30 mm
- diameter of the inhibition zone (DIZ) (Candida albicans): 30 mm
- diameter of the inhibition zone (DIZ) (Escherichia coli [3]): 28 mm
- diameter of the inhibition zone (DIZ) (Pseudomonas aeruginosa [4]): 20 mm
- diameter of the inhibition zone (DIZ) (Kocuria rhizophila [5]): 59 mm

SMILES: CCOC(=O)[C@H]1[C@H](C(F)(F)F)[C@@H]2C=CC=NN2[C@H]1C(=O)c1ccc(F)cc1
- diameter of the inhibition zone (DIZ) (Bacillus subtilis [1]): 38 mm
- diameter of the inhibition zone (DIZ) (Staphylococcus aureus [2]): 28 mm
- diameter of the inhibition zone (DIZ) (Candida albicans): 29 mm
- diameter of the inhibition zone (DIZ) (Escherichia coli [3]): 31 mm
- diameter of the inhibition zone (DIZ) (Pseudomonas aeruginosa [4]): 21 mm
- diameter of the inhibition zone (DIZ) (Kocuria rhizophila [5]): 58 mm

- MIC (Staphylococcus aureus [6]): 4200 µg/mL (≈ 11000 µM)
- MIC (Bacillus subtilis [7]): 200 µg/mL (≈ 526 µM)
- MIC (Kocuria rhizophila [8]): 90 µg/mL (≈ 237 µM)
SMILES: CCOC(=O)[C@H]1[C@H](C(F)(F)F)[C@@H]2C=CC=NN2[C@H]1C(=O)c1ccc(C)cc1
- diameter of the inhibition zone (DIZ) (Bacillus subtilis [1]): 38 mm
- diameter of the inhibition zone (DIZ) (Staphylococcus aureus [2]): 29 mm
- diameter of the inhibition zone (DIZ) (Candida albicans): 31 mm
- diameter of the inhibition zone (DIZ) (Escherichia coli [3]): 27 mm
- diameter of the inhibition zone (DIZ) (Pseudomonas aeruginosa [4]): 21 mm
- diameter of the inhibition zone (DIZ) (Kocuria rhizophila [5]): 61 mm

SMILES: CCOC(=O)c1c(C(F)(F)F)c2cccnn2c1C(=O)c1ccc(F)cc1
- diameter of the inhibition zone (DIZ) (Bacillus subtilis [1]): 31 mm
- diameter of the inhibition zone (DIZ) (Staphylococcus aureus [2]): 30 mm
- diameter of the inhibition zone (DIZ) (Candida albicans): 29 mm
- diameter of the inhibition zone (DIZ) (Escherichia coli [3]): 34 mm
- diameter of the inhibition zone (DIZ) (Pseudomonas aeruginosa [4]): 16 mm
- diameter of the inhibition zone (DIZ) (Kocuria rhizophila [5]): 41 mm

SMILES: CCOC(=O)c1c(C(F)(F)F)c2cccnn2c1C(=O)c1ccc(Cl)cc1
- diameter of the inhibition zone (DIZ) (Bacillus subtilis [1]): 38 mm
- diameter of the inhibition zone (DIZ) (Staphylococcus aureus [2]): 29 mm
- diameter of the inhibition zone (DIZ) (Candida albicans): 26 mm
- diameter of the inhibition zone (DIZ) (Escherichia coli [3]): 42 mm
- diameter of the inhibition zone (DIZ) (Pseudomonas aeruginosa [4]): 18 mm
- diameter of the inhibition zone (DIZ) (Kocuria rhizophila [5]): 44 mm

- MIC (Staphylococcus aureus [6]): 160 µg/mL (≈ 425 µM)
- MIC (Bacillus subtilis [7]): 220 µg/mL (≈ 585 µM)
- MIC (Kocuria rhizophila [8]): 100 µg/mL (≈ 266 µM)
SMILES: CCOC(=O)c1c(C(F)(F)F)c2cccnn2c1C(=O)c1ccc(C)cc1
- diameter of the inhibition zone (DIZ) (Bacillus subtilis [1]): 36 mm
- diameter of the inhibition zone (DIZ) (Staphylococcus aureus [2]): 49 mm
- diameter of the inhibition zone (DIZ) (Candida albicans): 32 mm
- diameter of the inhibition zone (DIZ) (Escherichia coli [3]): 40 mm
- diameter of the inhibition zone (DIZ) (Pseudomonas aeruginosa [4]): 19 mm
- diameter of the inhibition zone (DIZ) (Kocuria rhizophila [5]): 60 mm

SMILES: O=C(OCC(F)(F)F)[C@H]1C[C@H](C(=O)c2ccc(F)cc2)N2N=CC=C[C@@H]12
- diameter of the inhibition zone (DIZ) (Bacillus subtilis [1]): 31 mm
- diameter of the inhibition zone (DIZ) (Staphylococcus aureus [2]): 28 mm
- diameter of the inhibition zone (DIZ) (Candida albicans): 27 mm
- diameter of the inhibition zone (DIZ) (Escherichia coli [3]): 26 mm
- diameter of the inhibition zone (DIZ) (Pseudomonas aeruginosa [4]): 19 mm
- diameter of the inhibition zone (DIZ) (Kocuria rhizophila [5]): 55 mm

SMILES: O=C(N[C@H](CO)[C@H](O)c1ccc([N+](=O)[O-])cc1)C(Cl)Cl [CHLORAMPHENICOL]
- MIC (Staphylococcus aureus [6]): 0.25 µg/mL (≈ 0.774 µM)
- zone of inhibition at 30 µg/disc (Escherichia coli [9]): 29 mm
- zone of inhibition at 30 µg/disc (Pseudomonas aeruginosa [10]): 19 mm
- MIC (Bacillus subtilis [7]): 0.25 µg/mL (≈ 0.774 µM)
- MIC (Kocuria rhizophila [8]): 0.25 µg/mL (≈ 0.774 µM)
- zone of inhibition at 30 µg/disc (Kocuria rhizophila [11]): 30 mm
- zone of inhibition at 30 µg/disc (Bacillus subtilis [12]): 25 mm
- zone of inhibition at 30 µg/disc (Staphylococcus aureus [13]): 25 mm

— ChEMBL document CHEMBL2417536, “New pyridazine-fluorine derivatives: synthesis, chemistry and biological activity. Part II” (2013)
